Reference: ChEMBL document CHEMBL3286229 (J Med Chem, 2014)
The source made the active and inactive calls. The rule behind the calls is not given here.

Legend:
Mus musculus [1] = assay: Sedative effect in ip dosed C57BL/6N mouse assessed as reduction in locomotor activity by open field test; type: organism-based; conditions: in vivo
Summary of the method: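 Male C57BL/6N mice, 3–6 months old, dosed ip 30 min before testing. Vehicle was 0.9% NaCl with 10% DMSO and 3% Tween 80; doses in mg/kg. Ambulation recorded over 10 min in a 50 × 50 cm box fitted with infrared rearing detection.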

[2] = target: Transient receptor potential cation channel subfamily V member 1 (Homo sapiens) (UniProt Q8NER1); assay: Activation of TRPV1 (unknown origin) expressed in Xenopus oocytes up to 100 uM; type: cell-based
Sequence of Transient receptor potential cation channel subfamily V member 1 (Homo sapiens) (Q8NER1 whole entry): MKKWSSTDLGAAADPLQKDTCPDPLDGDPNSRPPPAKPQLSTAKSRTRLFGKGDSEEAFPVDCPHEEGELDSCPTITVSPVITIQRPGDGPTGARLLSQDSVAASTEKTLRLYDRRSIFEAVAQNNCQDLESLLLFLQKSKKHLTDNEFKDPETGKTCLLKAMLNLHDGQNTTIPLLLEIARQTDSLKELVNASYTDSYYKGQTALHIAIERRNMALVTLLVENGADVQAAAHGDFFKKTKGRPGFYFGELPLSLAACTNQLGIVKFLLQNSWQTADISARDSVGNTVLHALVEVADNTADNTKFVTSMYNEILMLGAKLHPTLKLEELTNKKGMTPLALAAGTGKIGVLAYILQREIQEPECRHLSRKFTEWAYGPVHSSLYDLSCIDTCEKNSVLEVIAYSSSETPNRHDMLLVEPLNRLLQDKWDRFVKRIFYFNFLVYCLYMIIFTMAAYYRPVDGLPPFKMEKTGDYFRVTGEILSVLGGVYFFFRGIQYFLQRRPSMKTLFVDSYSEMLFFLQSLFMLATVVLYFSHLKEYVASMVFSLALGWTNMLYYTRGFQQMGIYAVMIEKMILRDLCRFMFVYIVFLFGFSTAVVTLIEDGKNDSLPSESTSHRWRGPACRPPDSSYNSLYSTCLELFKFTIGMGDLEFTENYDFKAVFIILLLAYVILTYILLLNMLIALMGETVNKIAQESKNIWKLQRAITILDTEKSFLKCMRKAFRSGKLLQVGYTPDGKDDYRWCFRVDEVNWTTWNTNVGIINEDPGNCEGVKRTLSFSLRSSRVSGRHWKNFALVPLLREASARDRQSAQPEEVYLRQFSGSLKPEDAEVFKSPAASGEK

[3] = target: T1, GABA-A receptor; alpha-1/beta-2/gamma-2 (Homo sapiens, UniProt P14867+P18507+P47870); assay: Modulation of GABAA alpha1beta2gamma2S receptor (unknown origin) expressed in Xenopus laevis oocytes assessed as potentiation of GABA-induced chloride ion current at holding potential -70 mV by two-microelectrode voltage clamp assay; type: cell-based
T1 sequence (P14867 whole entry): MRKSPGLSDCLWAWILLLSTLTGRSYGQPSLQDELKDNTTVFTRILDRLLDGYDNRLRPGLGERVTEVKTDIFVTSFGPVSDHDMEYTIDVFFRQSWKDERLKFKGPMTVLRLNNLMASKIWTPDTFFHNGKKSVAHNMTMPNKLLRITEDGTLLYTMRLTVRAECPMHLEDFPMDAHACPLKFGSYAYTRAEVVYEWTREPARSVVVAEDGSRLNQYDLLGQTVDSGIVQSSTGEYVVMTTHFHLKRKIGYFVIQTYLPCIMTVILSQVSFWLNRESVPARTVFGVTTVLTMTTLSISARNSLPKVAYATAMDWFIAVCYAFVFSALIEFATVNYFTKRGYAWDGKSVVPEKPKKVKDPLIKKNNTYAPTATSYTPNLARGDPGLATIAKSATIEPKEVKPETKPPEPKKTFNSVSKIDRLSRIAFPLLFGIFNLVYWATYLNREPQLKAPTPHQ
T1 sequence (P47870 whole entry): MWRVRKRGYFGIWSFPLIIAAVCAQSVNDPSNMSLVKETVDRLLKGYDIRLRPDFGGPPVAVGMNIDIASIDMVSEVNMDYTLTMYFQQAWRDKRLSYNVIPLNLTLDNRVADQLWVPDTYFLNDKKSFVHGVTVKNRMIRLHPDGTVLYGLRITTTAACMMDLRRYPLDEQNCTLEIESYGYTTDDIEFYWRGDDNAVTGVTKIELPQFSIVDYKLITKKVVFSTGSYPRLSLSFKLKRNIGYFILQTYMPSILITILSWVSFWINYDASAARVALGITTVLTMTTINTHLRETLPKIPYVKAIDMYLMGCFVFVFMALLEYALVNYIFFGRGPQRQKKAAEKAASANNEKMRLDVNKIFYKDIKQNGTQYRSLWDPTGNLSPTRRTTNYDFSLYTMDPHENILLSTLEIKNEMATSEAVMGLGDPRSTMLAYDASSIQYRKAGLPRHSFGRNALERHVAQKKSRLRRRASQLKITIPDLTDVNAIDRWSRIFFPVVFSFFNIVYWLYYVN
T1 sequence (P18507 whole entry): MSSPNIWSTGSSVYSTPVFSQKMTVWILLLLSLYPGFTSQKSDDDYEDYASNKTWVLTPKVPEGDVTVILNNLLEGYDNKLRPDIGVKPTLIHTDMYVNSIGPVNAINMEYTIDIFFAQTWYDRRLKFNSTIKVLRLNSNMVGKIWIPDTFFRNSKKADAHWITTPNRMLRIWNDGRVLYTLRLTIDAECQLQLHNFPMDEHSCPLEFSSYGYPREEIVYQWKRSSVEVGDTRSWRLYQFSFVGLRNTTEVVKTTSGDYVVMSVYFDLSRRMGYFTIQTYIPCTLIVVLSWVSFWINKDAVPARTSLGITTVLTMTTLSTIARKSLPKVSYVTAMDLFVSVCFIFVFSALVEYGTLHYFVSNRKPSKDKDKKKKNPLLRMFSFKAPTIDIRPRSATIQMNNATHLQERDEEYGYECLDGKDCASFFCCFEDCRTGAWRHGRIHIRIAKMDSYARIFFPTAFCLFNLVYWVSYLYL
Summary of the method: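 Stage V–VI oocytes injected with α1, β2 and γ2S cRNAs mixed 1:1:10 and kept at 18 °C in modified ND96 (pH 7.4). Two-microelectrode voltage clamp at room temperature, holding potential −70 mV, electrodes with 2 M KCl. Compounds co-applied by fast perfusion with GABA at EC3–7. Washout lasted 1.5 min below 10 μM and 30 min at ≥10 μM. Oocytes with currents >3 μA discarded.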

Mus musculus [4] = assay: Anxiolysis activity in ip dosed C57BL/6N mouse assessed as time spent on open arms by elevated plus maze test; type: functional, organism-based
Summary of the method: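 Male C57BL/6N mice, 3–6 months old, given ip injections 30 min before testing. Vehicle was 0.9% NaCl with 10% DMSO and 3% Tween 80; doses in mg/kg, with saline controls. 5 min on an elevated plus maze (arms 50 × 5 cm, 1 m high, 180 Lux), starting in the centre facing an open arm. Time on open arms scored automatically by video.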

Row | Activity [2] | Structure (SMILES) | Activity (Mus musculus [1]) | EC50 [3] [µM] | Activity (Mus musculus [4])
1 | inactive | CCCCN(CCCC)C(=O)/C=C/C=C/c1ccc2c(c1)OCO2 | Toxic |  | 
2 |  | O=C(/C=C/C=C/c1ccc2c(c1)OCO2)N1CCCCC1 [PIPERINE] |  | 52.4 | 
3 | inactive | CCCN(CCC)C(=O)/C=C/C=C/c1ccc2c(c1)OCO2 | Toxic |  | Dose-dependent effect
